This passage reports IC50 and inhibition results from ChEMBL document CHEMBL1139795, “Capped diaminopropionamide-glycine dipeptides are inhibitors of CC chemokine receptor 2 (CCR2)” (Bioorg Med Chem Lett, 2007).

The structures appear in SMILES notation.

C-C chemokine receptor type 2, sequence (P41597 whole entry): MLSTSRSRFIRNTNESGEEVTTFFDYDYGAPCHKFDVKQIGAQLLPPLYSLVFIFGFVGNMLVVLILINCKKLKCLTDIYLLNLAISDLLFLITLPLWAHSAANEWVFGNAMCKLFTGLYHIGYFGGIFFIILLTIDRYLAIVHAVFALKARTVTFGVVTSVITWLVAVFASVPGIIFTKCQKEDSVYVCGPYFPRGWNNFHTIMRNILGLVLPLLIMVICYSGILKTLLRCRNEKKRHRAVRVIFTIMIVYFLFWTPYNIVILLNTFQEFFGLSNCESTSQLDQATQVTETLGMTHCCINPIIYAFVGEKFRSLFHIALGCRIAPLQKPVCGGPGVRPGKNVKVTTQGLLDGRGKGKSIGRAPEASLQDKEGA

One experiment addresses C-C chemokine receptor type 2 (Homo sapiens, UniProt P41597). In words: Displacement of [125]MCP1 from CCR2 in human PBMCs. The procedure, abridged: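 Competition binding with 0.3 nM [125I]MCP-1 on human peripheral blood mononuclear cells at 23 °C. IC50 given as mean ± SD (n = 2) or mean ± SEM (n > 2). Single determinations are listed with n = 1.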
Take `COC(=O)[C@@H](CNCc1ccc(C)cc1C)NC(=O)CNC(=O)c1cccc(C(F)(F)F)c1`: the IC50 worked out at 1000 nM.
The compound `Cc1ccc(CNC[C@H](NC(=O)CNC(=O)c2cccc(C(F)(F)F)c2)C(=O)NC2CCCC2)c(C)c1` showed an IC50 of 99 nM.
Turning to `CON(C)C(=O)[C@H](CNCc1ccc(C)cc1C)NC(=O)CNC(=O)c1cccc(C(F)(F)F)c1`, the IC50 is 110 nM.
Take `CCNC(=O)C(C)(CNCc1ccc(C)cc1C)NC(=O)CNC(=O)c1cc(C(F)(F)F)ccc1N` (racemic): the IC50 was 8700 nM.
Compound `Cc1ccc(CNC[C@@H](NC(=O)CNC(=O)c2cccc(C(F)(F)F)c2)C(N)=O)c(C)c1` gave an IC50 of 630 nM.
As to `Cc1ccc(CNC[C@H](NC(=O)CNC(=O)c2cc(C(F)(F)F)ccc2NC(=O)OC(C)C)C(=O)NC(C)(C)C)c(C)c1`, the half-inhibitory concentration (IC50) was determined as 65 nM. Against the preceding compound, the IC50 is about 9.7-fold lower.
In turn, `CCNC(=O)[C@@H](CNCc1ccc(C)cc1C)NC(=O)CNC(=O)c1cccc(C(F)(F)F)c1` yielded an IC50 of 560 nM.
Regarding `COC(=O)[C@@H](CNC(=O)CNC(=O)c1cccc(C(F)(F)F)c1)NCc1ccc(C)cc1C`, the IC50 was found to be 15000 nM.
`Cc1cc(C#N)ccc1CNC[C@H](NC(=O)CNC(=O)c1cccc(C(F)(F)F)c1)C(=O)NC(C)(C)C` gave an IC50 of 900 nM.
Same read-out and setting: the same measure for `Cc1ccc(CNC[C@H](NC(=O)CNC(=O)c2cccc(C(F)(F)F)c2)C(=O)NC2CCC2)c(C)c1`: 97 nM; for `Cc1ccc(CNC[C@H](NC(=O)CNC(=O)c2cccc(SC(F)(F)F)c2)C(=O)NC(C)(C)C)c(C)c1`: 150 nM; for `Cc1ccc(CNC[C@H](NC(=O)CNC(=O)c2cccc(C(F)(F)C(F)(F)F)c2)C(=O)NC(C)(C)C)c(C)c1`: 65 nM.
Regarding `C=CCNC(=O)[C@H](CNCc1ccc(C)cc1C)NC(=O)CNC(=O)c1cccc(C(F)(F)F)c1`, the IC50 came to 200 nM.
The compound `CCc1ccc(CNC[C@H](NC(=O)CNC(=O)c2cccc(C(F)(F)F)c2)C(=O)NC(C)(C)C)cc1` registered an IC50 of 530 nM.
In turn, `CCNC(=O)[C@@H](NC(=O)CNC(=O)c1cccc(C(F)(F)F)c1)[C@@H](C)NCc1ccc(C)cc1C` gave a half-inhibitory concentration (IC50) of 130 nM. Compared with the last compound, the IC50 is about 4.1-fold lower.
On the same count and under the same terms, as for `Cc1ccc(CNC[C@@H](CO)NC(=O)CNC(=O)c2cccc(C(F)(F)F)c2)c(C)c1`, the figure is 320 nM; as for `CCNC(=O)[C@H](CCN(C)Cc1ccc(C)cc1C)NC(=O)CNC(=O)c1cccc(C(F)(F)F)c1`, 150 nM; as for `Cc1ccc(CNC[C@@H](NC(=O)CNC(=O)c2cccc(C(F)(F)F)c2)C(=O)NC(C)(C)C)c(C)c1`, 110 nM.
As for `Cc1ccc(CNC[C@H](NC(=O)CNC(=O)c2cccc(C(F)(F)F)c2)C(=O)NC(C)(C)CO)c(C)c1`, the IC50 turned out to be 190 nM.
Take `Cc1ccc(CNC[C@H](NC(=O)CNC(=O)c2cccc(C(F)(F)F)c2)C(=O)O)c(C)c1`: the IC50 was 5500 nM.
`Cc1cc(N(C)C)ccc1CNC[C@H](NC(=O)CNC(=O)c1cccc(C(F)(F)F)c1)C(=O)NC(C)(C)C`: the IC50 turned out to be 36 nM. Compared with the last compound, the IC50 is about 150-fold lower.
The same measure, in the same setting: the same measure for `Cc1ccc(CNC[C@H](NC(=O)CNC(=O)c2cccc(C(F)(F)F)c2)C(=O)N2CCCC2)c(C)c1`: 260 nM.
`Cc1ccc(CNC[C@H](NC(=O)CNC(=O)c2cccc(C(F)(F)F)c2)C(=O)NC(C)(C)C)cc1N` showed an IC50 of 120 nM.
Compound `Cc1ccc(CNC[C@H](NC(=O)CNC(=O)c2cc(C(F)(F)F)ccc2NCC(C)C)C(=O)NC(C)(C)C)c(C)c1` gave an IC50 of 23 nM.

A further experiment deals with T1, C-C chemokine receptor type 1 (Homo sapiens) (UniProt P32246).
T1 sequence (whole entry): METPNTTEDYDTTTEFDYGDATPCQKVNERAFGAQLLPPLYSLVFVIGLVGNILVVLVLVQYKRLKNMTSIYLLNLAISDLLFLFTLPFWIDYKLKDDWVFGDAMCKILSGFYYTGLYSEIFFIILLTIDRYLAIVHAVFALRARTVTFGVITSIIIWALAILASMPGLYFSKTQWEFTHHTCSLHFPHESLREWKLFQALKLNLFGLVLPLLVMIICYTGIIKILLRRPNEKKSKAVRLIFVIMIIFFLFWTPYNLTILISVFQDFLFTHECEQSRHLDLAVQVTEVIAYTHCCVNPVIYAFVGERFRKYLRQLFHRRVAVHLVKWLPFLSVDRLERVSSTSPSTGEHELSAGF
In words: Inhibition of CCR1 at 10 uM.
Regarding `COC(=O)[C@@H](CNCc1ccc(C)cc1C)NC(=O)CNC(=O)c1cccc(C(F)(F)F)c1`, the inhibition is below 30%.
`Cc1ccc(CNC[C@H](NC(=O)CNC(=O)c2cccc(C(F)(F)F)c2)C(=O)NC2CCCC2)c(C)c1` yielded an inhibition below 30%.
Still for that read-out and setting: the same measure for `CON(C)C(=O)[C@H](CNCc1ccc(C)cc1C)NC(=O)CNC(=O)c1cccc(C(F)(F)F)c1`: below 30%; for `CCNC(=O)C(C)(CNCc1ccc(C)cc1C)NC(=O)CNC(=O)c1cc(C(F)(F)F)ccc1N` (racemic): below 30%.
`Cc1ccc(CNC[C@@H](NC(=O)CNC(=O)c2cccc(C(F)(F)F)c2)C(N)=O)c(C)c1` showed an inhibition below 30%.
Compound `Cc1ccc(CNC[C@H](NC(=O)CNC(=O)c2cc(C(F)(F)F)ccc2NC(=O)OC(C)C)C(=O)NC(C)(C)C)c(C)c1` yielded an inhibition below 30%.
Turning to `CCNC(=O)[C@@H](CNCc1ccc(C)cc1C)NC(=O)CNC(=O)c1cccc(C(F)(F)F)c1`, the inhibition is below 30%.
The same measure, in the same setting: the same measure for `COC(=O)[C@@H](CNC(=O)CNC(=O)c1cccc(C(F)(F)F)c1)NCc1ccc(C)cc1C`: below 30%; for `Cc1cc(C#N)ccc1CNC[C@H](NC(=O)CNC(=O)c1cccc(C(F)(F)F)c1)C(=O)NC(C)(C)C`: below 30%; for `Cc1ccc(CNC[C@H](NC(=O)CNC(=O)c2cccc(C(F)(F)F)c2)C(=O)NC2CCC2)c(C)c1`: below 30%.
For the compound `Cc1ccc(CNC[C@H](NC(=O)CNC(=O)c2cccc(SC(F)(F)F)c2)C(=O)NC(C)(C)C)c(C)c1`, the inhibition was below 30%.
The same measure, in the same setting: the same measure for `Cc1ccc(CNC[C@H](NC(=O)CNC(=O)c2cccc(C(F)(F)C(F)(F)F)c2)C(=O)NC(C)(C)C)c(C)c1`: below 30%; for `C=CCNC(=O)[C@H](CNCc1ccc(C)cc1C)NC(=O)CNC(=O)c1cccc(C(F)(F)F)c1`: below 30%.
As to `CCc1ccc(CNC[C@H](NC(=O)CNC(=O)c2cccc(C(F)(F)F)c2)C(=O)NC(C)(C)C)cc1`, the inhibition is below 30%.
In the case of `CCNC(=O)[C@@H](NC(=O)CNC(=O)c1cccc(C(F)(F)F)c1)[C@@H](C)NCc1ccc(C)cc1C`, the inhibition was below 30%.
The compound `Cc1ccc(CNC[C@@H](CO)NC(=O)CNC(=O)c2cccc(C(F)(F)F)c2)c(C)c1` registered an inhibition below 30%.
Turning to `CCNC(=O)[C@H](CCN(C)Cc1ccc(C)cc1C)NC(=O)CNC(=O)c1cccc(C(F)(F)F)c1`, the inhibition was below 30%.
With `Cc1ccc(CNC[C@@H](NC(=O)CNC(=O)c2cccc(C(F)(F)F)c2)C(=O)NC(C)(C)C)c(C)c1`, the inhibition was below 30%.
Turning to `Cc1ccc(CNC[C@H](NC(=O)CNC(=O)c2cccc(C(F)(F)F)c2)C(=O)NC(C)(C)CO)c(C)c1`, the inhibition was below 30%.
`Cc1ccc(CNC[C@H](NC(=O)CNC(=O)c2cccc(C(F)(F)F)c2)C(=O)O)c(C)c1` displayed an inhibition below 30%.
On the same count and under the same terms, the same measure for `Cc1cc(N(C)C)ccc1CNC[C@H](NC(=O)CNC(=O)c1cccc(C(F)(F)F)c1)C(=O)NC(C)(C)C`: below 30%; for `Cc1ccc(CNC[C@H](NC(=O)CNC(=O)c2cccc(C(F)(F)F)c2)C(=O)N2CCCC2)c(C)c1`: below 30%; for `Cc1ccc(CNC[C@H](NC(=O)CNC(=O)c2cccc(C(F)(F)F)c2)C(=O)NC(C)(C)C)cc1N`: below 30%.
Regarding `Cc1ccc(CNC[C@H](NC(=O)CNC(=O)c2cc(C(F)(F)F)ccc2NCC(C)C)C(=O)NC(C)(C)C)c(C)c1`, the inhibition is below 30%.
